# Reference: ChEMBL document CHEMBL1649117, “GRL-02031, a novel nonpeptidic protease inhibitor (PI) containing a stereochemically defined fused cyclopentanyltetrahydrofuran potent against multi-PI-resistant human immunodeficiency virus type 1 in vitro” (Antimicrob Agents Chemother, 2009)
# What was measured:
# [1] = system: Human immunodeficiency virus 1; experiment: Ratio of EC50 for HIV1 C harboring L10I/I15V/K20R/L24I/M36I/M46L/I54V/I62V/L63P/K70Q/V82A/L89M in protease encoding region to EC50 for HIV1 ERS104pre; format: functional
# [2] = system: Human immunodeficiency virus; experiment: Antiviral activity against HIV1 LAI infected in human MT2 cells after 7 days by MTT assay; format: functional, organism-based; conditions: Human immunodeficiency virus 1, LAI, MT2, 168 h
# [3] = system: Human immunodeficiency virus 1; experiment: Ratio of EC50 for HIV1 NL4-3 harboring L10F/M46I/I54V/V82A amino acid substitution in protease encoding region to EC50 for HIV1 NL4-3; format: functional
# In short: (§1)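 MT-4 cells (10^5/ml) infected with 100 TCID50s of PI-selected HIV-1NL4-3 variants or the parental strain, with or without serial drug concentrations, at 37°C. Day 7 supernatant p24 Gag measured by chemiluminescent enzyme immunoassay. […] Triplicate. Ratio is variant EC50 over wild-type EC50.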
# [4] = system: Human immunodeficiency virus 1; experiment: Antiviral activity against HIV1 MM harboring L10I/K43T/M46L/I54V/L63P/A71V/V82A/L90M/Q92K in protease encoding region infected in human PHA-PBC assessed as inhibition of p24 Gag protein production by ELISA; format: functional, organism-based; conditions: Human immunodeficiency virus 1, MM
# In short: (§2)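 Phytohemagglutinin-stimulated PBMs (10^6/ml) infected with 50 TCID50s of each primary isolate, cultured with or without drug in 10-fold serial dilutions. On day 7, supernatant p24 Gag was measured by automated chemiluminescent enzyme immunoassay. […] Triplicate.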
# [5] = Selectivity index, ratio of CC50 for human MT2 cells to EC50 for HIV1 LAI; format: toxicity, cell-based; conditions: read-out: Selectivity Index
# [6] = system: Human immunodeficiency virus 1; experiment: Antiviral activity against HIV1 NL4-3 harboring L23I/K43I/M46I/I50L/G51A/A71V amino acid substitution in protease encoding region infected in human MT4 cells assessed as inhibition of p24 Gag protein production selected at 1 uM of atazanavir by ELISA; format: functional, organism-based; conditions: Human immunodeficiency virus 1, NL4-3, MT4
# In short: (§3)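 HIV-1NL4-3 (500 TCID50s) was passaged in MT-4 cells, starting at 0.01–0.03 µM PI and raising the drug generally two- to threefold as virus propagated. Cell-free passage used day-7 supernatants. Variants were then tested in MT-4 cells (10^5/ml) with 100 TCID50s, with or without drug, at 37°C. Day-7 p24 Gag was read by chemiluminescent immunoassay; EC50 vs drug-free control; triplicate.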
# [7] = system: Human immunodeficiency virus 1; experiment: Ratio of EC50 for HIV1 NL4-3 harboring L10F/L33F/M46I/I47V/Q58E/V82I/I84V/I85V amino acid substitution in protease encoding region to EC50 for HIV1 NL4-3; format: functional; in short: as §1
# [8] = system: Human immunodeficiency virus 1; experiment: Antiviral activity against HIV1 JSL harboring L10I/L24I/L33F/E35D/M36I/N37S/M46L/I54V/R57K/I62V/L63P/A71V/G73S/82A in protease encoding region infected in human PHA-PBC assessed as inhibition of p24 Gag protein production by ELISA; format: functional, organism-based; conditions: Human immunodeficiency virus 1, JSL; in short: as §2
# [9] = system: Human immunodeficiency virus 1; experiment: Ratio of EC50 for HIV1 TM harboring L10I/K14R/R41K/M46L/I54V/L63P/A71V/V82A/L90M/I93L in protease encoding region to EC50 for HIV1 ERS104pre; format: functional
# In short: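 PHA-stimulated PBMs (10^6/ml) infected with 50 TCID50s of primary HIV-1 isolate and cultured with 10-fold serial drug dilutions. Day 7 supernatant p24 Gag measured by chemiluminescent enzyme immunoassay. […] Triplicate. Ratio is resistant isolate EC50 over reference isolate EC50.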
# [10] = system: Human immunodeficiency virus 1; experiment: Antiviral activity against HIV1 NL4-3 harboring L10F/V32I/M46I/I54M//A71V/I84V amino acid substitution in protease encoding region infected in human MT4 cells assessed as inhibition of p24 Gag protein production selected at 5 uM of amprenavir by ELISA; format: functional, organism-based; conditions: Human immunodeficiency virus 1, NL4-3, MT4
# In short: (§4)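 Cell-free passage used day-7 supernatants. Variants were then tested in MT-4 cells (10^5/ml) with 100 TCID50s, with or without drug, at 37°C. Day-7 p24 Gag was read by chemiluminescent immunoassay; EC50 vs drug-free control; triplicate.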
# [11] = system: Human immunodeficiency virus 1; experiment: Antiviral activity against HIV1 NL4-3 infected in human MT4 cells assessed as inhibition of p24 gag protein production by ELISA; format: functional, organism-based; conditions: Human immunodeficiency virus 1, NL4-3, MT4
# In short: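 MT-4 cells (10^5/ml) were infected with 100 TCID50s of HIV-1 and cultured at 37°C with or without various drug concentrations. On day 7, supernatant p24 Gag was measured by automated chemiluminescent enzyme immunoassay. […] Assays were run in triplicate.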
# [12] = system: Human immunodeficiency virus 1; experiment: Antiviral activity against HIV1 NL4-3 harboring L10F/L24I/M46I/L63P/A71V/G73S/V82T amino acid substitution in protease encoding region infected in human MT4 cells assessed as inhibition of p24 Gag protein production selected at 5 uM of indinavir by ELISA; format: functional, organism-based; conditions: Human immunodeficiency virus 1, NL4-3, MT4; in short: as §3
# [13] = system: Human immunodeficiency virus 1; experiment: Ratio of EC50 for HIV1 NL4-3 harboring L10F/L24I/M46I/L63P/A71V/G73S/V82T amino acid substitution in protease encoding region to EC50 for HIV1 NL4-3; format: functional; in short: as §1
# [14] = system: Human immunodeficiency virus 1; experiment: Ratio of EC50 for HIV1 NL4-3 harboring L23I/K43I/M46I/I50L/G51A/A71V amino acid substitution in protease encoding region to EC50 for HIV1 NL4-3; format: functional; in short: as §1
# [15] = system: Human immunodeficiency virus 1; experiment: Ratio of EC50 for HIV1 G harboring L10I/V11I/T12E/I15V/L19I/R41K/M46L/L63P/A71T/V82A/L90M in protease encoding region to EC50 for HIV1 ERS104pre; format: functional
# [16] = system: Human immunodeficiency virus 1; experiment: Antiviral activity against HIV1 NL4-3 harboring L10F/M46I/I54V/V82A amino acid substitution in protease encoding region infected in human MT4 cells assessed as inhibition of p24 Gag protein production selected at 1 uM of Lopinavir by ELISA; format: functional, organism-based; conditions: Human immunodeficiency virus 1, NL4-3, MT4; in short: as §4
# [17] = system: Human immunodeficiency virus 1; experiment: Ratio of EC50 for HIV1 NL4-3 harboring L10F/V32I/M46I/I54M//A71V/I84V amino acid substitution in protease encoding region to EC50 for HIV1 NL4-3; format: functional; in short: as §1
# [18] = system: Human immunodeficiency virus 1; experiment: Antiviral activity against HIV1 TM harboring L10I/K14R/R41K/M46L/I54V/L63P/A71V/V82A/L90M/I93L in protease encoding region infected in human PHA-PBC assessed as inhibition of p24 Gag protein production by ELISA; format: functional, organism-based; conditions: Human immunodeficiency virus 1, TM; in short: as §2
# [19] = system: Human immunodeficiency virus 1; experiment: Antiviral activity against HIV1 A harboring L10I/I15V/E35D/N37E/K45R/I54V/L63P/A71V/V82T/L90M/I93L/C95F in protease encoding region infected in human PHA-PBC assessed as inhibition of p24 Gag protein production by ELISA; format: functional, organism-based; conditions: Human immunodeficiency virus 1, A
# In short: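 Phytohemagglutinin-stimulated PBMs (10^6/ml) infected with 50 TCID50s of each primary isolate, cultured with or without drug in 10-fold serial dilutions. On day 7, supernatant p24 Gag was measured by automated chemiluminescent enzyme immunoassay. Triplicate.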
# [20] = Cytotoxicity against human MT2 cells by MTT assay; format: cell-based
compound,measurement,setting,value
CC(C)(C)NC(=O)[C@@H]1CN(Cc2cccnc2)CCN1C[C@@H](O)C[C@@H](Cc1ccccc1)C(=O)N[C@H]1c2ccccc2C[C@H]1O.O,Ratio EC50,[1],>48
same,EC50,[2],44 nM
same,Ratio EC50,[3],>71
same,EC50,[4],> 1000 nM
same,selectivity ratio,[5],1600
same,EC50,[6],330 nM
same,Ratio EC50,[7],3
same,EC50,[8],> 1000 nM
same,Ratio EC50,[9],>48
same,EC50,[10],220 nM
same,EC50,[11],14 nM
same,EC50,[12],> 1000 nM
same,Ratio EC50,[13],>71
same,Ratio EC50,[14],24
same,Ratio EC50,[15],16
same,EC50,[16],> 1000 nM
same,Ratio EC50,[17],16
same,EC50,[18],> 1000 nM
same,EC50,[19],> 1000 nM
Cc1c(O)cccc1C(=O)N[C@@H](CSc1ccccc1)[C@H](O)CN1C[C@H]2CCCC[C@H]2C[C@H]1C(=O)NC(C)(C)C,Ratio EC50,[1],23
same,EC50,[2],23 nM
same,Ratio EC50,[3],28
same,EC50,[4],> 1000 nM
same,EC50,[6],210 nM
same,Ratio EC50,[7],1
same,EC50,[8],> 1000 nM
same,Ratio EC50,[9],>63
same,EC50,[10],170 nM
same,EC50,[12],650 nM
same,Ratio EC50,[13],36
same,Ratio EC50,[14],12
same,Ratio EC50,[15],14
same,EC50,[16],510 nM
same,Ratio EC50,[17],10
same,EC50,[18],> 1000 nM
same,EC50,[19],330 nM
COc1ccc(S(=O)(=O)N(C[C@@H]2CCC(=O)N2)C[C@@H](O)[C@H](Cc2ccccc2)NC(=O)O[C@@H]2C[C@@H]3CCO[C@@H]3C2)cc1,Ratio EC50,[1],1
same,EC50,[2],28 nM
same,Ratio EC50,[3],2
same,EC50,[4],41 nM
same,selectivity ratio,[5],> 3600
same,EC50,[6],33 nM
same,Ratio EC50,[7],>43
same,EC50,[8],43 nM
same,Ratio EC50,[9],1
same,EC50,[10],37 nM
same,EC50,[11],23 nM
same,EC50,[12],47 nM
same,CC50,[20],> 100000 nM
same,Ratio EC50,[13],2
same,Ratio EC50,[14],1
same,Ratio EC50,[15],1
same,EC50,[16],38 nM
same,Ratio EC50,[17],2
same,EC50,[18],26 nM
same,EC50,[19],14 nM
CC(C)(C)NC(=O)[C@@H]1C[C@@H]2CCCC[C@@H]2CN1C[C@@H](O)[C@H](Cc1ccccc1)NC(=O)[C@H](CC(N)=O)NC(=O)c1ccc2ccccc2n1,Ratio EC50,[1],4
same,EC50,[2],14 nM
same,Ratio EC50,[3],4
same,selectivity ratio,[5],710
same,EC50,[6],34 nM
same,Ratio EC50,[7],1
same,EC50,[8],320 nM
same,Ratio EC50,[9],30
same,EC50,[10],16 nM
same,EC50,[11],8 nM
same,EC50,[12],22 nM
same,CC50,[20],9900 nM
same,Ratio EC50,[13],3
same,Ratio EC50,[14],4
same,Ratio EC50,[15],3
same,EC50,[16],33 nM
same,Ratio EC50,[17],2
same,EC50,[19],100 nM
CC(C)CN(C[C@@H](O)[C@H](Cc1ccccc1)NC(=O)O[C@H]1CCOC1)S(=O)(=O)c1ccc(N)cc1,Ratio EC50,[1],9
same,EC50,[2],33 nM
same,Ratio EC50,[3],11
same,EC50,[4],400 nM
same,selectivity ratio,[5],> 3000
same,EC50,[6],180 nM
same,Ratio EC50,[7],8
same,EC50,[8],660 nM
same,Ratio EC50,[9],14
same,EC50,[10],> 1000 nM
same,EC50,[11],28 nM
same,EC50,[12],260 nM
same,CC50,[20],> 100000 nM
same,Ratio EC50,[13],9
same,Ratio EC50,[14],6
same,Ratio EC50,[15],9
same,EC50,[16],320 nM
same,Ratio EC50,[17],>36
same,EC50,[19],160 nM
